# Measured values as given in ChEMBL document CHEMBL1146746, “Propargylic sulfones possessing a 2-nitroimidazole function: novel hypoxic-cell radiosensitizers with intracellular non-protein thiol depletion ability” (Bioorg Med Chem Lett, 2004).
# How the values were obtained:
# [1] = Second order rate constant was determined for the reaction of compound with GSH in phosphate buffer at a pH of 8.5
# Outline: (§1)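 Test compound and GSH reacted in phosphate buffer at 37 °C, pH 7.5 for lines 2 and 3 and pH 8.5 for line 4. Aliquots were taken at set times and quenched into phosphate buffer containing 0.2 mM Ellman's reagent (DTNB). Unreacted GSH was measured by UV absorbance at 412 nm. Second-order rate constant k₂ for nucleophilic GSH addition is given in mM⁻¹ h⁻¹.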
# [2] = Second order rate constant was determined for the reaction of compound with GSH in phosphate buffer at a pH of 7.5; outline: as §1
# [3] = Partition coefficient in octanol to water system; format: physicochemical
# [4] = Second order rate constant determined for the reaction of compound with GSH in phosphate buffer at a pH of 7.5; outline: as §1
SMILES,k2 [1],k2 [2],Po/w [3],k2 [4]
CC(=O)OC(CC#CCS(=O)(=O)c1ccccc1)Cn1ccnc1[N+](=O)[O-] (stereo not given),0.7 m M-1 hr-1,0.2 m M-1 hr-1,22.2,
O=C(O)CCC(=O)OC(CC#CCS(=O)(=O)c1ccc([N+](=O)[O-])cc1)Cn1ccnc1[N+](=O)[O-] (stereo not given),8.6 m M-1 hr-1,1.1 m M-1 hr-1,2.2,
CC(=O)OC(CC#CCS(=O)(=O)c1ccc([N+](=O)[O-])cc1)Cn1ccnc1[N+](=O)[O-] (stereo not given),17 m M-1 hr-1,,15,3 m M-1 hr-1
CC(=O)OC(CC#CCSc1ccc([N+](=O)[O-])cc1)Cn1ccnc1[N+](=O)[O-] (stereo not given),0.8 m M-1 hr-1,,,
